Where “and” joins values, the source holds several entries; their conditions need not be identical. Equal values may be shown once. Calls of active or inactive are those of the source.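 The calls were made as follows: active = fitted curve crosses 40% activation at or below the top valid dose tested for that sample; inconclusive = flat fit between 30 and 70% activation, or poor fit; inactive = the rest, including activity in the opposite direction.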
Experiments:
[1] = tested on: U2OS GFP-HIF1alpha nuclear intensity imaging; test: GFP-HIF1alpha nuclear accumulation inducers, dose response, orthogonal assay for HIF pathway activator project, imaging, U2OS, high content, dry powder, set 3 (AID 493239)
Method in brief: (§1)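 Assay system: U2OS cells carrying GFP-HIF1alpha / Benchmarks: Desferrioxamine positive control / Replicates: duplicates / Incubation: 24 h compound treatment at 37 °C / Medium: phenol red-free DMEM with 10% fetal bovine serum / Detection: fluorescence imaging at 10X of formaldehyde-fixed, DAPI-counterstained cells / Compound: 8 concentrations, 3-fold steps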

[2] = as above; conditions: U2OS GFP-HIF1alpha nuclear intensity imaging; at 38 µM (top of the series)
Method in brief: as §1

| SMILES | AC40 [1] | activation [2] |
| --- | --- | --- |
| c1ccc(-c2nnc(-c3ccccn3)nc2NCCc2ccccn2)cc1 | 4.57 µM | – |
| c1ccc(CNc2nc(-c3ccccn3)nnc2-c2ccccc2)cc1 | 2.07 µM | – |
| c1ccc(-c2nnc(-c3ccccn3)nc2NCc2ccccn2)cc1 | 6.35 µM | – |
| O=C(c1cc(-c2ccccc2)on1)N1CCN(c2ccncc2)CC1 | – | 14% (inactive) |
| c1ccc(-c2nnc(-c3ccccn3)nc2Nc2cnc3ccccc3n2)cc1 | 3.16 µM | – |
| C[C@@H](Nc1nc(-c2ccccn2)nnc1-c1ccccc1)C1CCCCC1 | 0.515 µM | – |
| O=C(Nc1nc2ccccc2s1)c1cc(-c2ccccc2)on1 | 20.1 µM | – |
| Oc1ccc(CN2CCC(Cc3ccccc3)CC2)c2cccnc12 | – | 592% (inactive) |
| O=C(NCc1ccccc1)c1cc(-c2ccccc2)on1 | – | -3.06% (inactive) |
| O=C(Nc1cn2ccccc2n1)c1cc(-c2ccccc2)on1 | 3.04 µM | – |
| O=C(NCCN1CCCCC1)c1cc(-c2ccccc2)on1 | > 38 µM (inactive) | – |
| CC(C)(C)OC(=O)N1CCN(Cc2ccc(O)c3ncccc23)CC1 | > 38 µM (inactive) | – |
| c1ccc(-c2ccc(CNc3nc(-c4ccccn4)nnc3-c3ccccc3)cc2)cc1 | 0.487 µM | – |
| O=C(NCC1CC1)c1cc(-c2ccccc2)on1 | 7.97 µM | – |
| CN(C)c1nc(-c2ccccn2)nnc1-c1ccccc1 | 11.6 µM | – |
| Cc1ccc(CNC(=O)c2cc(-c3ccccc3)on2)cc1 | – | 0.663% (inactive) |
| O=C(c1cc(-c2ccccc2)on1)N1CCC(CO)CC1 | – | 8.11% (inactive) |
| Cc1ccc(Nc2nc(-c3ccccn3)nnc2-c2ccccc2)cn1 | 9.48 µM | – |
| c1ccc(-c2nnc(-c3ccccn3)nc2N2CCC(c3ccccc3)C2)cc1 (configuration not stated) | 0.353 µM | – |
| O=C(NCCCO)c1cc(-c2ccccc2)on1 | 5.32 µM | – |
| COc1ccc(CNc2nc(-c3ccccn3)nnc2-c2ccccc2)cc1 | 1.15 µM | – |
| C[C@H](Nc1nc(-c2ccccn2)nnc1-c1ccccc1)C1CCCCC1 | 0.866 µM | – |

| SMILES | AC40 [1] | activation [2] |
| --- | --- | --- |
| O=C(Nc1ncc2ccccc2n1)c1cc(-c2ccccc2)on1 | 32.3 µM | – |
| Cn1c(-c2ccccc2)cnc1Nc1nc(-c2ccccn2)nnc1-c1ccccc1 | 8.34 µM | – |
| O=C(NC1Cc2ccccc2C1)c1cc(-c2ccccc2)on1 | – | 7.61% (inactive) |
| O=C(NCCCCO)c1cc(-c2ccccc2)on1 | 2.08 µM | – |
| O=C(c1cc(-c2ccccc2)on1)N1CCC(N2CCCC2)CC1 | – | 5.78% (inactive) |
| O=C(Nc1cnc2ccccc2c1)c1cc(-c2ccccc2)on1 | – | 8.34% (inactive) |
| Cc1cccc(NC(=O)c2cc(-c3ccccc3)on2)n1 | – | 7.71% (inactive) |
| O=C(c1cc(-c2ccccc2)on1)N1CCc2cccnc21 | – | 0.25% (inactive) |
| c1ccc(-c2nnc(-c3ccccn3)nc2N2CCN(c3ccncc3)CC2)cc1 | 5.44 µM | – |
| Cc1ccccc1CNC(=O)c1cc(-c2ccccc2)on1 | – | 6.92% (inactive) |
| c1ccc(CCNc2nc(-c3ccccn3)nnc2-c2ccccc2)cc1 | 5.72 µM | – |
| OCCCNc1nc(-c2ccccn2)nnc1-c1ccccc1 | 12.1 µM | – |
| c1ccc(-c2nnc(-c3ccccn3)nc2NCCCN2CCOCC2)cc1 | 5.94 µM | – |
| Cc1ccccc1CNc1nc(-c2ccccn2)nnc1-c1ccccc1 | 1.14 µM | – |
| Cc1ccc(NC(=O)c2cc(-c3ccccc3)on2)cn1 | > 38 µM (inactive) | – |
| c1ccc(-c2nnc(-c3ccccn3)nc2N2CCC(N3CCOCC3)CC2)cc1 | 3.85 µM | – |
| O=C(Nc1nnc(-c2ccccc2)s1)c1cc(-c2ccccc2)on1 | – | -0.414% (inactive) |
| Cc1cccc(Nc2nc(-c3ccccn3)nnc2-c2ccccc2)n1 | 2.98 µM | – |
| O=C(NCCN1CCOCC1)c1cc(-c2ccccc2)on1 | – | 248% (inactive) |
| O=C(Nc1ncc(-c2ccccc2)o1)c1cc(-c2ccccc2)on1 | – | 4.26% (inactive) |
| CC1CN(Cc2ccc(O)c3ncccc23)CC(C)O1 (configuration not stated) | 18.6 µM | – |
| c1ccc(-c2nnc(-c3ccccn3)nc2NCCN2CCOCC2)cc1 | 7.2 µM | – |

| SMILES | AC40 [1] | activation [2] |
| --- | --- | --- |
| C=CCNc1nc(-c2ccccn2)nnc1-c1ccccc1 | 5.24 µM | – |
| O=C(c1cc(-c2ccccc2)on1)N1CCC(N2CCOCC2)CC1 | – | -3.94% (inactive) |
| c1ccc(-c2csc(Nc3nc(-c4ccccn4)nnc3-c3ccccc3)n2)cc1 | 0.88 µM | – |
| c1ccc(-c2cccc(CNc3nc(-c4ccccn4)nnc3-c3ccccc3)c2)cc1 | 0.407 µM | – |
| c1ccc(-c2cnc(Nc3nc(-c4ccccn4)nnc3-c3ccccc3)s2)cc1 | 9.91 µM | – |
| Cc1cccc(CNC(=O)c2cc(-c3ccccc3)on2)c1 | – | 12.7% (inactive) |
| Oc1ccc(CN2CCc3ccccc3C2)c2cccnc12 | 3.58 µM and 20.4 µM | – |
| CC(C)(C)c1ccc(CNc2nc(-c3ccccn3)nnc2-c2ccccc2)cc1 | 0.169 µM | – |
| c1ccc(-c2nnc(-c3ccccn3)nc2N2CCC(C3CCCCC3)C2)cc1 (configuration not stated) | 0.24 µM | – |
| CN1CCN(C(=O)c2cc(-c3ccccc3)on2)CC1 | – | -3.79% (inactive) |
| c1ccc(-c2nnc(-c3ccccn3)nc2Nc2nc3ccccc3s2)cc1 | 1.26 µM | – |
| O=C(Nc1nc(-c2ccccc2)cs1)c1cc(-c2ccccc2)on1 | – | 0.096% (inactive) |
| O=C(NCC1CCCCC1)c1cc(-c2ccccc2)on1 | > 38 µM (inactive) | – |
| CN(C)CCNC(=O)c1cc(-c2ccccc2)on1 | > 38 µM (inactive) | – |
| C[C@@H](Nc1nc(-c2ccccn2)nnc1-c1ccccc1)c1ccccc1 | 1.87 µM | – |
| OCC1CCN(c2nc(-c3ccccn3)nnc2-c2ccccc2)CC1 | 13.6 µM | – |
| O=C(Nc1ccc2ccccc2n1)c1cc(-c2ccccc2)on1 | – | 0.342% (inactive) |
| O=C(NC1CCc2ccccc2C1)c1cc(-c2ccccc2)on1 (configuration not stated) | > 38 µM (inactive) | – |
| Cn1c(NC(=O)c2cc(-c3ccccc3)on2)nc2ccccc21 | – | -0.603% (inactive) |
| Oc1ccc(CN2CCC3CCCCC3C2)c2cccnc12 (configuration not stated) | 5.44 µM | – |
| COc1ccccc1N1CCN(Cc2ccc(O)c3ncccc23)CC1 | – | 219% (inactive) |
| Clc1cccc(CNc2nc(-c3ccccn3)nnc2-c2ccccc2)c1 | 0.651 µM | – |

| SMILES | AC40 [1] | activation [2] |
| --- | --- | --- |
| CC(C)(C)CCNC(=O)c1cc(-c2ccccc2)on1 | 18 µM | – |
| OCC1CCN(Cc2ccc(O)c3ncccc23)CC1 | 4.02 µM | – |
| Oc1ccc(CNC2Cc3ccccc3C2)c2cccnc12 | 4.22 µM | – |
| O=C(NCCCN1CCOCC1)c1cc(-c2ccccc2)on1 | 14.8 µM | – |
| CC(Nc1nc(-c2ccccn2)nnc1-c1ccccc1)c1ccccc1 (configuration not stated) | 1.48 µM | – |
| CCCCNC(=O)c1cc(-c2ccccc2)on1 | 5.94 µM | – |
| c1ccc(-c2nnc(Nc3nc(-c4ccccn4)nnc3-c3ccccc3)s2)cc1 | 7.75 µM | – |
| COc1cccc(CNc2nc(-c3ccccn3)nnc2-c2ccccc2)c1 | 1.08 µM | – |
| c1ccc(-c2nnc(-c3ccccn3)nc2NCC2CCCCC2)cc1 | 1.13 µM | – |
| N#CC1(c2ccccc2)CCN(Cc2ccc(O)c3ncccc23)CC1 | > 38 µM (inactive) | – |
| CC(C)(C)CCNc1nc(-c2ccccn2)nnc1-c1ccccc1 | 0.77 µM and 0.585 µM | – |
| Oc1ccc(CNC2CCc3ccccc32)c2cccnc12 (configuration not stated) | 10.3 µM | – |
| Cc1ccc(CNc2nc(-c3ccccn3)nnc2-c2ccccc2)cc1C | 0.779 µM | – |
| O=C(NCCCn1ccnc1)c1cc(-c2ccccc2)on1 | 5.74 µM | – |
| Cc1ccc(CNc2nc(-c3ccccn3)nnc2-c2ccccc2)cc1 | 1.24 µM | – |
| CN1CCN(c2nc(-c3ccccn3)nnc2-c2ccccc2)CC1 | 8.8 µM | – |
| c1ccc(-c2nnc(-c3ccccn3)nc2NCc2cccnc2)cc1 | 3.21 µM | – |
| Cc1cccc(CNc2nc(-c3ccccn3)nnc2-c2ccccc2)c1 | 1.83 µM | – |
| Cn1c(-c2ccccc2)cnc1NC(=O)c1cc(-c2ccccc2)on1 | > 38 µM (inactive) | – |
| c1ccc(-c2nnc(-c3ccccn3)nc2NCC2CC2)cc1 | 3.09 µM | – |
| c1ccc(-c2nnc(-c3ccccn3)nc2NCC2CCOCC2)cc1 | 6.43 µM | – |

Source: PubChem BioAssay AID493239 (Broad Institute, 2011)
